Test results: ChEMBL document CHEMBL3797175, “Discovery of 6-(difluoro(6-(4-fluorophenyl)-[1,2,4]triazolo[4,3-b][1,2,4]triazin-3-yl)methyl)quinoline as a highly potent and selective c-Met inhibitor” (Eur J Med Chem, 2016)

Tests used:
[1] = biological target: T1, TPR/MET fusion protein (Mus musculus) (UniProt P16056+F6ZDS4); assay: Inhibition of TPR-MET in mouse […] cells assessed as inhibition of cell proliferation at 10 uM after 72 hrs by SRB or MTT assay relative to control; assay type: cell-based
Method in brief: (§1)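 Cells seeded, exposed next day to a range of concentrations for 72 h. Growth read by sulforhodamine B or MTT. IC50 from four-parameter concentration-response fit. Each concentration tested at least in triplicate, with at least 2 experiments.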

[2] = biological target: T1, TPR/MET fusion protein (Mus musculus); assay: Inhibition of TPR-MET in mouse […] cells assessed as inhibition of cell proliferation at 1 uM after 72 hrs by SRB or MTT assay relative to control; assay type: cell-based; method in brief: as §1
[3] = biological target: Hepatocyte growth factor receptor (Homo sapiens, UniProt P08581); assay: Inhibition of recombinant c-Met (unknown origin) using poly (Glu, Tyr) 4:1 as substrate incubated for 60 mins by ELISA
[4] = Tmax in Sprague-Dawley rat at 10 mg/kg, po administered as single dose; assay type: ADME, organism-based; conditions: in vivo
Method in brief: (§2)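 Male Sprague-Dawley rats (n=3), single dose. IV 2 mg/kg in 1% DMA/9% Cremophor/90% saline; PO 10 mg/kg in 0.5% CMC-Na. For one compound, IV 10 mg/kg in DMSO/Tween 80/PEG40 and PO 10 mg/kg in 10% DMSO/5% Tween 80/85% saline.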

[5] = Clearance in Sprague-Dawley rat at 2 mg/kg, iv administered as single dose; assay type: ADME, organism-based; conditions: in vivo
Method in brief: (§3)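 Male Sprague Dawley rats (n=3), single dose. iv 2 mg/kg in 1% DMA/9% Cremophor/90% saline. po 10 mg/kg in 0.5% CMC-Na. Where iv was 10 mg/kg: 10% DMSO/10% Tween 80/80% (40% PEG40); po in that case in 10% DMSO/5% Tween 80/85% saline.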

[6] = Oral bioavailability in Sprague-Dawley rat at 10 mg/kg administered as single dose; assay type: ADME, organism-based; conditions: in vivo; method in brief: as §2
[7] = Antitumor activity against human EBC1 cells xenografted in athymic nude mouse assessed as tumor growth inhibition at 12.5 mg/kg, po bid for 21 days measured twice a week during compound dosing relative to control; assay type: functional; conditions: EBC-1, po, 504 h, read-out: TGI
Method in brief: (§4)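 Nude mice bearing s.c. tumours. Cells were first grown s.c. to 700–800 mm³, then 1.5 mm³ fragments were transplanted s.c. into the right flank. Mice were randomised at 100–200 mm³ (n=6 treated, n=12 vehicle) and dosed orally twice daily for 21 days. Caliper measurement twice weekly; TV = length×width²/2. TGI taken on the final day versus vehicle; Student's t test.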

[8] = Half life in Sprague-Dawley rat at 2 mg/kg, iv administered as single dose; assay type: ADME, organism-based; conditions: in vivo; method in brief: as §3
[9] = Cmax in Sprague-Dawley rat at 10 mg/kg, po administered as single dose; assay type: ADME, organism-based; set-up: dose 10 mg/kg, route oral; conditions: in vivo; method in brief: as §3
[10] = Volume of distribution at steady state in Sprague-Dawley rat at 2 mg/kg, iv administered as single dose; assay type: ADME, organism-based; conditions: in vivo, read-out: Vdss; method in brief: as §2
[11] = Antitumor activity against human EBC1 cells xenografted in athymic nude mouse assessed as tumor growth inhibition at 25 mg/kg, po bid for 21 days measured twice a week during compound dosing relative to control; assay type: functional; conditions: EBC-1, po, 504 h, read-out: TGI; method in brief: as §4
[12] = AUC (0 to infinity) in Sprague-Dawley rat at 10 mg/kg, po administered as single dose; assay type: ADME, organism-based; set-up: dose 10 mg/kg, route oral, time infinity; conditions: in vivo
[13] = Half life in Sprague-Dawley rat at 10 mg/kg, iv administered as single dose; assay type: ADME, organism-based; conditions: in vivo; method in brief: as §3
[14] = Volume of distribution at steady state in Sprague-Dawley rat at 10 mg/kg, iv administered as single dose; assay type: ADME, organism-based; conditions: in vivo, read-out: Vdss; method in brief: as §2
[15] = Clearance in Sprague-Dawley rat at 10 mg/kg, iv administered as single dose; assay type: ADME, organism-based; conditions: in vivo; method in brief: as §3
[16] = test system: Mus musculus; assay: Toxicity in athymic nude mouse xenografted with human EBC1 cells assessed as body weight loss at 25 mg/kg, po bid for 21 days measured twice a week during compound dosing; assay type: organism-based; conditions: in vivo, 504 h
Method in brief: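 Nude mice carrying s.c. EBC-1 tumor fragments, randomized at 100–200 mm³ (n=6 treated, n=12 vehicle). Dosed orally twice daily for 21 days. Body weight and caliper tumor volume measured twice weekly.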

T1 sequence (F6ZDS4 whole entry partner, the tested form may be a part): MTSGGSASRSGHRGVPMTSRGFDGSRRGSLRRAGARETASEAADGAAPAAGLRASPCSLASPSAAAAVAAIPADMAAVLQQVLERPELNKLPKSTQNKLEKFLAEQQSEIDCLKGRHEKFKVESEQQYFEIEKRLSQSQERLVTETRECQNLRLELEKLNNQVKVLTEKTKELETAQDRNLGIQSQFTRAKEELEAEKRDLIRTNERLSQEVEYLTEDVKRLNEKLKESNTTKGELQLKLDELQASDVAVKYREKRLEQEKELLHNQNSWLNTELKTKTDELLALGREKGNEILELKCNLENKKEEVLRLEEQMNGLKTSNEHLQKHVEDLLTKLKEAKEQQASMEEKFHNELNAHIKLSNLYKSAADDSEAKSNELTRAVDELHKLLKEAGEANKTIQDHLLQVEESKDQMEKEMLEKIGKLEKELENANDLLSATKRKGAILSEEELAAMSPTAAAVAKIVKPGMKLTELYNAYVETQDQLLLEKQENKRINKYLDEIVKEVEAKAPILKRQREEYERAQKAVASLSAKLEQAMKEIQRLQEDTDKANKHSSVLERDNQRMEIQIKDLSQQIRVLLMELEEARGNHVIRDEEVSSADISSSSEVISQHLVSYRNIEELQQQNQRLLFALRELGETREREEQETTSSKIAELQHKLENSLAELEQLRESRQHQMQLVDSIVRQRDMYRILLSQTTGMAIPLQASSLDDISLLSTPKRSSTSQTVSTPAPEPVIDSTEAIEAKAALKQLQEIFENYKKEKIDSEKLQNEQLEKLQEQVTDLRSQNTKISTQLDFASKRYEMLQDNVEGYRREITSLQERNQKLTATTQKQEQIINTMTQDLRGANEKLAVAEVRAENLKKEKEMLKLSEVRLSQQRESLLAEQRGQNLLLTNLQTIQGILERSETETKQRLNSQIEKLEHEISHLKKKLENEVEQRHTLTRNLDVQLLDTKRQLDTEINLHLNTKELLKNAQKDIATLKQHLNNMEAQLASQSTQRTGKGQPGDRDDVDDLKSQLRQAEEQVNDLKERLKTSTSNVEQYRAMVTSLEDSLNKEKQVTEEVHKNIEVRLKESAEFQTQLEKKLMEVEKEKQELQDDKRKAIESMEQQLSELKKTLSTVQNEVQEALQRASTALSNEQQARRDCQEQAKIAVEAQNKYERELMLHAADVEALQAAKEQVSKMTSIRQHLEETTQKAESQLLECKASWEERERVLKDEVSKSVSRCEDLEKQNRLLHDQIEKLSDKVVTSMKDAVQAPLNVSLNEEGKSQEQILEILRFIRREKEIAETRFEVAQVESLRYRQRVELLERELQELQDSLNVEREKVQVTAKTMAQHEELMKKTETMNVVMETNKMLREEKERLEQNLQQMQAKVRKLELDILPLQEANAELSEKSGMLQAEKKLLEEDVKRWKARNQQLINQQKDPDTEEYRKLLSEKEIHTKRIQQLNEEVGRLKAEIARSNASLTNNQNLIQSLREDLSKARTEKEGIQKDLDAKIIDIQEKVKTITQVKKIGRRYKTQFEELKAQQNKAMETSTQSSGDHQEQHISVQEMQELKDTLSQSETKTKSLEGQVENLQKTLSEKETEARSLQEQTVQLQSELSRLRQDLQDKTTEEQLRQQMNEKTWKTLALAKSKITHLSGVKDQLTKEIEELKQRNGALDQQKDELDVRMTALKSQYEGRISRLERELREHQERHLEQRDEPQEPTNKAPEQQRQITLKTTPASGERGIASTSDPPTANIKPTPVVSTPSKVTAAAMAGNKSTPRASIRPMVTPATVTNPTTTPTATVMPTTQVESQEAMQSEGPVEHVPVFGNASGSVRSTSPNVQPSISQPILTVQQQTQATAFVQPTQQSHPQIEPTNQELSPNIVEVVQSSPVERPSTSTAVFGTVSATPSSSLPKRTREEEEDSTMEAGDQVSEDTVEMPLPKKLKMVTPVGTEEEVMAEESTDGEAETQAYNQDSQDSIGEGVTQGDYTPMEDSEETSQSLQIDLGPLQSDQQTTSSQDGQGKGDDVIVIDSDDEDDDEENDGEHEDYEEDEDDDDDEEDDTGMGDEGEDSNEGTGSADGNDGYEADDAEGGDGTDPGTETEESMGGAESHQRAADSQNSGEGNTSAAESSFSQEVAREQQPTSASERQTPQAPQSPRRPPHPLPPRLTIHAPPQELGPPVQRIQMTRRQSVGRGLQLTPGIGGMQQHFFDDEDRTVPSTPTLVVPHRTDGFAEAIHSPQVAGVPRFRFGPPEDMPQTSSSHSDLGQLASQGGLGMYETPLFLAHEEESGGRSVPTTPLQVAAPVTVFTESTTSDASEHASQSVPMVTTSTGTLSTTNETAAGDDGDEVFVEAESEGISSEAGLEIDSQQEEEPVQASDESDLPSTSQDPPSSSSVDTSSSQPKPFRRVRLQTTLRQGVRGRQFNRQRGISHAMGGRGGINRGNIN
T1 sequence (P16056 25-1379 limits assumed): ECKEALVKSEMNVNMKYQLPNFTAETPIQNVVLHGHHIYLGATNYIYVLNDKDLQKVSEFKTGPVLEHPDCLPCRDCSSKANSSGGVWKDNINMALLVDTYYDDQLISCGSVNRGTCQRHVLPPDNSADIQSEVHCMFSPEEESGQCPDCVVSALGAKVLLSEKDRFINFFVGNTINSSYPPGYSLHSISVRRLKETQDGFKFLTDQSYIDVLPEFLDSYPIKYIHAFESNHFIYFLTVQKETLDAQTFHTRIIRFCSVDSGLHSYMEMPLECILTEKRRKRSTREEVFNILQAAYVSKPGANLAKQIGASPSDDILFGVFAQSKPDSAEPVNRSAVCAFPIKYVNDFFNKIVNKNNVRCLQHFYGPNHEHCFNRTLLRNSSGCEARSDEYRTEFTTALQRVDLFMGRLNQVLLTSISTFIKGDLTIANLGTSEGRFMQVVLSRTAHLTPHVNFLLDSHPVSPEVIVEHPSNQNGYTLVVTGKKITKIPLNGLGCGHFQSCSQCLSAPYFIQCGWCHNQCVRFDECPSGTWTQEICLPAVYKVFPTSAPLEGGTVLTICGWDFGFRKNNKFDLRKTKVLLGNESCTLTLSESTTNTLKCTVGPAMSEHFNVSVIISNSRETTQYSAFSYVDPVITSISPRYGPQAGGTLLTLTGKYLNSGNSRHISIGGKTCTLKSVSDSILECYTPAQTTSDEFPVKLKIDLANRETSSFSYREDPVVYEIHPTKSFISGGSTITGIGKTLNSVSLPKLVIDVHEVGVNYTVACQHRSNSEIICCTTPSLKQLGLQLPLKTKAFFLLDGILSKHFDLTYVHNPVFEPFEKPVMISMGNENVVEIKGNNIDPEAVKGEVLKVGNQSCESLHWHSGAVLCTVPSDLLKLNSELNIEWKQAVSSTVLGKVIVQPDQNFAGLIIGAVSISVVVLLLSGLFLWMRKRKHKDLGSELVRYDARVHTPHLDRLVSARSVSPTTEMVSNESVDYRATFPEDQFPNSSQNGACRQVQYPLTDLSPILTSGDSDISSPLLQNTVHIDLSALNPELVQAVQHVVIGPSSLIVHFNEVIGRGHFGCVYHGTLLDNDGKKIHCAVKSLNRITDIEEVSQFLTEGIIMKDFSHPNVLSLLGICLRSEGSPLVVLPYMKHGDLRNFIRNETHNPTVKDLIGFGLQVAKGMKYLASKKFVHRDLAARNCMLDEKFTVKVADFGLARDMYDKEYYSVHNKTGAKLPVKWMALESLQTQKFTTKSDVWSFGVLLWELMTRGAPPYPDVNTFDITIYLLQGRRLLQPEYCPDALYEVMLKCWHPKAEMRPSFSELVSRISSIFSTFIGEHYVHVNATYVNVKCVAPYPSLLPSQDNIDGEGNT
Chain of Hepatocyte growth factor receptor (P08581 whole entry): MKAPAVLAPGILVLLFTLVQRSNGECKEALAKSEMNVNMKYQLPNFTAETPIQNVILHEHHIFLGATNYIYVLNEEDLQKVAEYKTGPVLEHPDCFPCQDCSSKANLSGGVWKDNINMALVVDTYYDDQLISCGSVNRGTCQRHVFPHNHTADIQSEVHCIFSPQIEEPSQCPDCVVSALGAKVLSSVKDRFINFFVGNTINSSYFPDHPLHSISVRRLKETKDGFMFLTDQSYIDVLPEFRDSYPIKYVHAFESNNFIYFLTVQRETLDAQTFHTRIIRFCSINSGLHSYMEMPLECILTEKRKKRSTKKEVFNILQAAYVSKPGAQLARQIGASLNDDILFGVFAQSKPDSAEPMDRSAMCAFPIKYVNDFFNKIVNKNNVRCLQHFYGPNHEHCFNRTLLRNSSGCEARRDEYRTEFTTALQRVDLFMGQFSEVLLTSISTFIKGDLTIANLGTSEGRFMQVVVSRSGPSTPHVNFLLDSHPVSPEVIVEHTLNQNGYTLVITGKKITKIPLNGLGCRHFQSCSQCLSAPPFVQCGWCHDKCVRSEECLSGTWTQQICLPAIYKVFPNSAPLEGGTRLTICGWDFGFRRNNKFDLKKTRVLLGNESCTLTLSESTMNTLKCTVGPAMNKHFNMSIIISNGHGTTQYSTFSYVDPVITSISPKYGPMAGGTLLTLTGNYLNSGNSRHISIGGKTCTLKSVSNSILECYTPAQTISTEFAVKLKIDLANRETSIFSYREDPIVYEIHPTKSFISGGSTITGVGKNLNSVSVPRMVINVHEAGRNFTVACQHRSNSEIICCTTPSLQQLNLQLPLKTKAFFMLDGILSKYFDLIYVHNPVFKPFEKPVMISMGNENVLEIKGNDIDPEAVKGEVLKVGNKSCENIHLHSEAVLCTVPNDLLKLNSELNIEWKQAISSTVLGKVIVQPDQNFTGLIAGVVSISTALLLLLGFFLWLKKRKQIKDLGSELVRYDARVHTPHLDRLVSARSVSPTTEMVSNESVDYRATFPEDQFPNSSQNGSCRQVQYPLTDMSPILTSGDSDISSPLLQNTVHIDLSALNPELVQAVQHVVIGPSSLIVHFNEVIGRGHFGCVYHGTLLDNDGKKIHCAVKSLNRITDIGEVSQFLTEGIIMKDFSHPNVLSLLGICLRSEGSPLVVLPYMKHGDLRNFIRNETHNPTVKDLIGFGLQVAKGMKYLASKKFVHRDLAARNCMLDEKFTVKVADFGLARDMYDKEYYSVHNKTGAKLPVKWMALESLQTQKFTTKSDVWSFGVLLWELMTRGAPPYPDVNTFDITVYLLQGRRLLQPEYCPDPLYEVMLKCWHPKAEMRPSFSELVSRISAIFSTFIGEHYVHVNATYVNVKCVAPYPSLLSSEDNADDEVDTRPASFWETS

inhibition [1] [%]	inhibition [2] [%]	SMILES	other results
97.1	85.5	CCn1cc(-c2cnc3nnc(Cc4ccc5ncccc5c4)n3n2)cn1	–
72.2	70.8	Cn1cc(-c2ccc3nnc(C(F)(F)c4ccc5ncccc5c4)n3n2)cn1 [JNJ-38877605]	IC50 [3]: 950 pM
78	63.1	c1cnc2ccc(Cc3nnc4ncc(-c5cnc6ccccc6c5)nn34)cc2c1	–
–	–	FC(F)(c1ccc2ncccc2c1)c1nnc2ncc(-c3ccco3)nn12	Tmax [4]: 0.42 h; clearance [5]: 39.5 mL/min/kg; bioavailability [6]: 48%; inhibition in vivo at 12.5 mg/kg [7]: 50.1%; half-life [8]: 1.53 h; Cmax [9]: 961 ng/mL; Vd [10]: 5.14 L/kg; inhibition in vivo at 25 mg/kg [11]: 65.8%; AUC(0-inf) [12]: 2040 ng·h/mL
17.3	9.9	Brc1ccc(-c2cnc3nnc(Cc4c[nH]c5ccccc45)n3n2)cc1	–
–	–	Cn1cc(-c2cnc3nnc(C(F)(F)c4ccc5ncccc5c4)n3n2)cn1	Tmax [4]: 2.5 h; bioavailability [6]: 9.4%; Cmax [9]: 209 ng/mL; half-life [13]: 1.14 h; Vd [14]: 0.81 L/kg; clearance [15]: 22.3 mL/min/kg; AUC(0-inf) [12]: 780 ng·h/mL
80.6	69.2	Clc1ccc(-c2cnc3nnc(Cc4ccc5ncccc5c4)n3n2)cc1	–
69.9	36.1	Oc1cccc(-c2cnc3nnc(Cc4ccc5ncccc5c4)n3n2)c1	–
88.4	88.1	CCCn1cc(-c2cnc3nnc(Cc4ccc5ncccc5c4)n3n2)cn1	–
–	–	CCCn1cc(-c2cnc3nnc(C(F)(F)c4ccc5ncccc5c4)n3n2)cn1	Tmax [4]: 0.5 h; clearance [5]: 30.7 mL/min/kg; bioavailability [6]: 61.6%; inhibition in vivo at 12.5 mg/kg [7]: 75.9%; half-life [8]: 1.21 h; Cmax [9]: 1610 ng/mL; Vd [10]: 3.2 L/kg; Activity [16]: Toxic; inhibition in vivo at 25 mg/kg [11]: 96.6%; AUC(0-inf) [12]: 3390 ng·h/mL
58	26.9	c1ccc(COc2ccc(-c3cnc4nnc(Cc5c[nH]c6ccccc56)n4n3)cc2)cc1	–
81	69.8	COc1cccc(-c2cnc3nnc(Cc4ccc5ncccc5c4)n3n2)c1	–
83.5	82.2	Clc1ccc(-c2cnc3nnc(Cc4ccc5ncccc5c4)n3n2)cc1Cl	–
77	14.9	c1cnc2ccc(Cc3nnc4ncc(-c5cnn(C6CCNCC6)c5)nn34)cc2c1	–
88	53.8	c1ccc(COc2ccc(-c3cnc4nnc(Cc5ccc6ncccc6c5)n4n3)cc2)cc1	–
89.5	68.3	c1ccc(Cn2cc(-c3cnc4nnc(Cc5ccc6ncccc6c5)n4n3)cn2)cc1	–
10.2	8.2	Oc1cccc(-c2cnc3nnc(Cc4c[nH]c5ccccc45)n3n2)c1	–
88.3	76.6	O=[N+]([O-])c1cccc(-c2cnc3nnc(Cc4ccc5ncccc5c4)n3n2)c1	–
83.6	75.8	Brc1ccc(-c2cnc3nnc(Cc4ccc5ncccc5c4)n3n2)cc1	–
80.9	58.4	c1ccc(-c2cnc3nnc(Cc4ccc5ncccc5c4)n3n2)cc1	–
89.3	85.9	c1csc(-c2cnc3nnc(Cc4ccc5ncccc5c4)n3n2)c1	–
77.8	76.9	Cn1cc(-c2cnc3nnc(Cc4ccc5ncccc5c4)n3n2)cn1	–
86.6	68.9	CC(C)(C)OC(=O)N1CCC(n2cc(-c3cnc4nnc(Cc5ccc6ncccc6c5)n4n3)cn2)CC1	–
